Results published in ChEMBL document CHEMBL1128545, “Effect of a chiral 4-alkyl substituent in hallucinogenic amphetamines” (J Med Chem, 1995).

Assays:
Rattus norvegicus [1] = test: Percentage of rats selecting the drug lever (% SDL) for dose 0.77(umol/kg); type: functional
Outline: (§1)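 Drugs are given ip in saline. Test sessions run under extinction and end at 50 presses on one lever. Rats must hold 85% accuracy on training days. The read-out is the percentage of rats choosing the drug lever at each dose.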

Rattus norvegicus [2] = test: Percentage of rats selecting the drug lever (% SDL) for dose 1.02(umol/kg); type: functional; outline: as §1
Rattus norvegicus [3] = test: Percentage of rats selecting the drug lever (% SDL) for dose 0.51(umol/kg); type: functional; outline: as §1
Rattus norvegicus [4] = species: Rattus norvegicus; test: Potency against LSD trained rat, activity is expressed as ED50; type: functional
[5] = Hill coefficient of the compound
Outline: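 Rat frontal cortex (male Sprague–Dawley) homogenized in 0.32 M sucrose, preincubated twice 10 min at 37 °C; assay in 50 mM Tris HCl pH 7.4 with EDTA, ascorbate, 10 mM MgCl2, 10 µM pargyline, 200–400 µg protein. Displacement of 0.25 nM [125I]-(R)-DOI, 15 min at 37 °C, GF/C filtration, γ-counting. Triplicates, 3–4 experiments; parameters fitted by EBDA/LIGAND.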

Rattus norvegicus [6] = test: Percentage of rats selecting the drug lever (% SDL) for dose 2.04(umol/kg); type: functional; outline: as §1
[7] = target: Serotonin 2 (5-HT2) receptor (Rattus norvegicus, UniProt P30994+P08909+P14842); test: Binding affinity against 5-hydroxytryptamine 2 receptor from rat frontal cortex using [125]-(R)-DOI as radioligand; type: tissue-based
Outline: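 Rat frontal cortex (male Sprague–Dawley) homogenized in 0.32 M sucrose, preincubated twice 10 min at 37 °C; assay in 50 mM Tris HCl pH 7.4 with EDTA, ascorbate, 10 mM MgCl2, 10 µM pargyline, 200–400 µg protein. Triplicates, 3–4 experiments; parameters fitted by EBDA/LIGAND.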

Rattus norvegicus [8] = test: Percentage of rats selecting the drug lever (% SDL) for dose 0.093(umol/kg); type: functional; outline: as §1
Rattus norvegicus [9] = test: Percentage of rats selecting the drug lever (% SDL) for dose 0.047(umol/kg); type: functional; outline: as §1
Rattus norvegicus [10] = test: Percentage of rats selecting the drug lever (% SDL) for dose 0.186 (umol/kg); type: functional; outline: as §1
Rattus norvegicus [11] = test: Percentage of rats selecting the drug lever (% SDL) for dose 0.012 (umol/kg); type: functional; outline: as §1
Rattus norvegicus [12] = test: Percentage of rats selecting the drug lever (% SDL) for dose 0.024(umol/kg); type: functional; outline: as §1
Rattus norvegicus [13] = test: Percentage of rats selecting the drug lever (% SDL) for dose 5.22(umol/kg); type: functional; outline: as §1
Rattus norvegicus [14] = test: Percentage of rats selecting the drug lever (% SDL) for dose 0.87(umol/kg); type: functional; outline: as §1
Rattus norvegicus [15] = test: Percentage of rats selecting the drug lever (% SDL) for dose 3.48(umol/kg); type: functional; outline: as §1
Rattus norvegicus [16] = test: Percentage of rats selecting the drug lever (% SDL) for dose 1.74(umol/kg); type: functional; outline: as §1
Rattus norvegicus [17] = test: Percentage of rats selecting the drug lever (% SDL) for dose 6.96(umol/kg); type: functional; outline: as §1
Rattus norvegicus [18] = test: Percentage of rats selecting the drug lever (% SDL) for dose 3.48 (umol/kg); type: functional; outline: as §1
Rattus norvegicus [19] = test: Percentage of rats selecting the drug lever (% SDL) for dose 13.91(umol/kg); type: functional; outline: as §1

Question: For `COc1cc(CC(C)N)c(OC)cc1C` (stereo not drawn) [DOM], which SDL (Rattus norvegicus [1]) is on record?
Answer: Its SDL is 67%.

Question: What about the SDL (Rattus norvegicus [2]) of the same molecule?
Answer: Its SDL is 67%.

Question: And the SDL (Rattus norvegicus [3])?
Answer: Its SDL is 13%.

Question: What about the ED50 (Rattus norvegicus [4]) of the same molecule?
Answer: Its ED50 is 0.61 µmol/kg.

Question: What about the Hill coefficient [5] of the same molecule?
Answer: The Hill coefficient was 0.89.

Question: What about the SDL (Rattus norvegicus [6]) of the same molecule?
Answer: Its SDL is 100%.

Question: With `CC[C@H](C)c1cc(OC)c(CC(C)N)cc1OC` (stereo partly drawn) as the molecule, how does the ED50 (Rattus norvegicus [4]) read?
Answer: Its ED50 is 4.76 µmol/kg.

Question: And the Hill coefficient [5]?
Answer: The Hill coefficient was 1.06.

Question: And the Ki [7]?
Answer: Its Ki is 7.87 nM.

Question: With `CCN(CC)C(=O)[C@@H]1C=C2c3cccc4[nH]cc(c34)C[C@H]2N(C)C1` [LYSERGIDE] as the molecule, how does the SDL (Rattus norvegicus [8]) read?
Answer: Its SDL is 89%.

Question: And the SDL (Rattus norvegicus [9])?
Answer: Its SDL is 38%.

Question: What about the ED50 (Rattus norvegicus [4]) of the same molecule?
Answer: The ED50 was 0.02 µmol/kg.

Question: What about the SDL (Rattus norvegicus [10]) of the same molecule?
Answer: The SDL was 100%.

Question: And the Hill coefficient [5]?
Answer: Its Hill coefficient is 1.18.

Question: And the SDL (Rattus norvegicus [11])?
Answer: Its SDL is 13%.

Question: And the SDL (Rattus norvegicus [12])?
Answer: Its SDL is 13%.

Question: Which SDL (Rattus norvegicus [13]) does the source give for `CC[C@@H](C)c1cc(OC)c(CC(C)N)cc1OC` (stereo partly drawn) here?
Answer: The SDL was 80%.

Question: What about the ED50 (Rattus norvegicus [4]) of the same molecule?
Answer: Its ED50 is 3.08 µmol/kg.

Question: What about the SDL (Rattus norvegicus [14]) of the same molecule?
Answer: The SDL was 0%.

Question: And the Hill coefficient [5]?
Answer: The Hill coefficient was 1.

Question: And the Ki [7]?
Answer: Its Ki is 7.84 nM.

Question: And the SDL (Rattus norvegicus [15])?
Answer: Its SDL is 50%.

Question: And the SDL (Rattus norvegicus [16])?
Answer: Its SDL is 25%.

Question: What does the source list for `CCC(C)c1cc(OC)c(CC(C)N)cc1OC` (stereo not drawn)?
Answer: SDL (Rattus norvegicus [17]): 70%; SDL (Rattus norvegicus [18]): 60%; SDL (Rattus norvegicus [19]): 90%; ED50 (Rattus norvegicus [4]): 3.69 µmol/kg; SDL (Rattus norvegicus [16]): 18%
